Columns and labels:
[1] = tested on: Rattus norvegicus; experiment: Antiinflammatory activity in po dosed CD1 rat assessed as inhibition of carrageenan-induced paw edema administered 1 hr prior to carrageenan challenge measured after 3 hrs
[2] = tested on: Mus musculus; experiment: Analgesic activity in po dosed CD1 mouse assessed as inhibition of acetic acid-induced writhing administered 30 mins prior to acetic acid challenge measured after 15 mins; assay type: functional
Procedure, shortened: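 Male CD1 mice, 20 ± 2 g, randomly grouped and dosed orally at several levels (10 mL/kg, 1% Tween 80 vehicle), with at least two groups of six per dose. After 30 min, 0.6% acetic acid was given ip at 10 mL/kg, and writhes were counted per group over 15 min. ED50 (dose halving writhes) was read graphically, with no SEM computed.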

[3] = tested on: Mus musculus; experiment: Analgesic activity in po dosed OF1 mouse assessed as dose required to double paw licking reaction time after 30 mins by hot plate test; assay type: functional; conditions: 0.5 h
Procedure, shortened: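 Male OF1 mice, 20 ± 2 g, given oral doses at several levels in 1% Tween 80 at 10 mL/kg, at least 10 per dose. After 30 min each mouse was placed on a metal plate at 56 °C and paw-licking latency was recorded. ED2 (dose doubling latency) was read graphically, with SEM and Dunnett's t versus controls.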

[4] = Acute toxicity in po dosed CD1 mouse after 7 days; assay type: organism-based; conditions: in vivo
Procedure, shortened: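 Male CD1 mice, 20 ± 2 g, oral dosing at 10 mL/kg as an aqueous solution or suspension in 1% Tween 80 in distilled water. At least 10 animals per dose level, observed for 7 days. Oral LD50 calculated by the Litchfield–Wilcoxon method.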

Structure (SMILES) | ED40 [1] | ED50 [2] | ED2 [3] | LD50 at 168 h [4]
O=C(OCCN1CCN(c2ccccc2)CC1)c1ccccc1Nc1ccnc2c(C(F)(F)F)cccc12 | 64 mg/kg | 35 mg/kg | > 300 mg/kg | 3000 mg/kg
O=C(OCCN1CCN(c2cccc(OC(F)(F)F)c2)CC1)c1ccccc1Nc1ccnc2cc(Cl)ccc12 | 50 mg/kg | 120 mg/kg | > 300 mg/kg | 4000 mg/kg
Cc1ccc(Cl)cc1N1CCN(CCOC(=O)c2ccccc2Nc2ccnc3cc(C(F)(F)F)ccc23)CC1 | 65 mg/kg | 20 mg/kg | > 300 mg/kg | 3000 mg/kg
O=C(OCCN1CCN(c2cccc(OC(F)(F)F)c2)CC1)c1ccccc1Nc1ccnc2cc(OC(F)(F)F)ccc12 | 75 mg/kg | 70 mg/kg | > 300 mg/kg | 3500 mg/kg
O=C(OCCN1CCN(c2cccc(Cl)c2)CC1)c1ccccc1Nc1ccnc2cc(C(F)(F)F)ccc12 | 30 mg/kg | 9 mg/kg | 150 mg/kg | > 4000 mg/kg
O=C(OCCN1CCN(c2cccc(OC(F)(F)F)c2)CC1)c1ccccc1Nc1ccnc2cc(C(F)(F)F)ccc12 | 50 mg/kg | 20 mg/kg | > 300 mg/kg | 3500 mg/kg
O=C(OCCN1CCN(c2ccccc2)CC1)c1ccccc1Nc1ccnc2cc(OC(F)(F)F)ccc12 | 40 mg/kg | 24 mg/kg | 300 mg/kg | 1300 mg/kg
O=C(OCCN1CCN(c2cccc(C(F)(F)F)c2)CC1)c1cccnc1Nc1cccc(SC(F)(F)F)c1 | > 50 mg/kg | 250 mg/kg |  | > 4000 mg/kg
O=C(OCCN1CCN(c2cccc(SC(F)(F)F)c2)CC1)c1ccccc1Nc1ccnc2cc(Cl)ccc12 | 30 mg/kg | 120 mg/kg | 200 mg/kg | 3000 mg/kg
COc1ccc(N2CCN(CCOC(=O)c3ccccc3Nc3ccnc4cc(Cl)ccc34)CC2)cc1 | 45 mg/kg | 200 mg/kg | > 300 mg/kg | 
Cc1cc(Nc2ccccc2C(=O)OCCN2CCN(c3ccccc3)CC2)c2ccc(Cl)cc2n1 | > 200 mg/kg | 110 mg/kg | 300 mg/kg | 4000 mg/kg
O=C(OCCN1CCN(c2cccc(C(F)(F)F)c2)CC1)c1ccccc1Nc1ccnc2cc(C(F)(F)F)ccc12 [ANTRAFENINE] | 40 mg/kg | 6 mg/kg | 30 mg/kg | 4000 mg/kg
O=C(OCCN1CCN(c2cc(C(F)(F)F)cc(C(F)(F)F)c2)CC1)c1ccccc1Nc1ccnc2cc(C(F)(F)F)ccc12 | 80 mg/kg | 20 mg/kg | > 300 mg/kg | 4000 mg/kg
Cc1ccc(Cl)cc1N1CCN(CCOC(=O)c2ccccc2Nc2ccnc3cc(Cl)ccc23)CC1 | 30 mg/kg | 15 mg/kg | > 300 mg/kg | > 4000 mg/kg
O=C(OCCN1CCN(c2ccccc2)CC1)c1ccccc1Nc1cccc(OC(F)(F)F)c1 | 150 mg/kg | > 400 mg/kg |  | 2000 mg/kg
O=C(OCCN1CCN(c2cccc(Cl)c2)CC1)c1ccccc1Nc1ccnc2cc(Cl)ccc12 | > 100 mg/kg | 10 mg/kg | 60 mg/kg | 4000 mg/kg

Structure (SMILES) | ED40 [1] | ED50 [2] | ED2 [3] | LD50 at 168 h [4]
O=C(OCCN1CCN(c2cccc(Cl)c2)CC1)c1ccccc1Nc1cccc(SC(F)(F)F)c1 | > 50 mg/kg | > 400 mg/kg |  | 2000 mg/kg
O=C(OCCN1CCN(c2ccccc2)CC1)c1ccccc1Nc1cccc(C(F)(F)F)c1 | 100 mg/kg | 400 mg/kg |  | > 2000 mg/kg
O=C(OCCN1CCN(c2cccc(C(F)(F)F)c2)CC1)c1ccccc1Nc1ccnc2cc(OC(F)(F)F)ccc12 | 43 mg/kg | 20 mg/kg | 150 mg/kg | 1500 mg/kg
O=C(OCCN1CCN(c2cccc(Cl)c2)CC1)c1cccnc1Nc1cccc(SC(F)(F)F)c1 | > 300 mg/kg | 100 mg/kg |  | > 4000 mg/kg
Cc1ccc(C)c(N2CCN(CCOC(=O)c3ccccc3Nc3ccnc4cc(Cl)ccc34)CC2)c1 | 120 mg/kg | 22 mg/kg | 300 mg/kg | 4000 mg/kg
O=C(OCCN1CCN(c2cccc(Cl)c2)CC1)c1ccccc1Nc1ccnc2c(C(F)(F)F)cccc12 | 100 mg/kg | 18 mg/kg | > 300 mg/kg | > 3000 mg/kg
Cc1cccc(Nc2ccccc2C(=O)OCCN2CCN(c3ccccc3)CC2)c1C | > 50 mg/kg | 90 mg/kg |  | 4000 mg/kg
O=C(OCCN1CCN(c2ccccc2)CC1)c1ccccc1Nc1ccnc2cc(SC(F)(F)F)ccc12 | 100 mg/kg | 9 mg/kg | 300 mg/kg | 
O=C(OCCN1CCN(c2cccc(C(F)(F)F)c2)CC1)c1ccccc1Nc1ccnc2c(C(F)(F)F)cccc12 | 120 mg/kg | 40 mg/kg | 100 mg/kg | > 3000 mg/kg
Cc1c(Cl)cccc1Nc1ncccc1C(=O)OCCN1CCN(c2cccc(C(F)(F)F)c2)CC1 | > 100 mg/kg | 200 mg/kg |  | > 4000 mg/kg
O=C(OCCN1CCN(c2cccc(C(F)(F)F)c2)CC1)c1ccccc1Nc1ccnc2cc(Cl)ccc12 | 40 mg/kg | 24 mg/kg | 150 mg/kg | 
Cc1c(N(C)C)c(=O)n(-c2ccccc2)n1C [AMINOPYRINE] | 60 mg/kg | 40 mg/kg | 250 mg/kg | 800 mg/kg
O=C(OCC(O)CO)c1ccccc1Nc1ccnc2cc(Cl)ccc12 (centres undefined) [GLAFENINE] | 30 mg/kg | 56 mg/kg | > 600 mg/kg | 
O=C(OCCN1CCN(c2cccc(SC(F)(F)F)c2)CC1)c1ccccc1Nc1ccnc2cc(SC(F)(F)F)ccc12 | 180 mg/kg | 60 mg/kg | 200 mg/kg | 
O=C(OCCN1CCN(c2cccc(C(F)(F)F)c2)CC1)c1ccccc1Nc1cccc(SC(F)(F)F)c1 | > 50 mg/kg | 300 mg/kg |  | > 4000 mg/kg
O=C(O)c1ccccc1Nc1ccnc2cc(C(F)(F)F)ccc12 |  | 18 mg/kg | > 600 mg/kg | 1000 mg/kg
